Measurements taken from ChEMBL document CHEMBL1817571, “Design and synthesis of new prostaglandin D₂ receptor antagonists” (Bioorg Med Chem, 2011).

Legend:
[1] = biological target: Prostaglandin E2 receptor EP2 subtype (Mus musculus, UniProt Q62053); assay: Displacement of [3H]PGE2 from mouse prostaglandin EP2 receptor expressed in CHO cells after 60 mins by liquid scintillation counting; type: cell-based
Outline: (§1)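 Membranes came from CHO cells stably expressing mEP1, EP2, EP3 or EP4. They were incubated with 2.5 nM [3H]PGE2 and graded test concentrations in 10 mM KH2PO4–KOH (1 mM EDTA, 10 mM MgCl2, 100 mM NaCl, pH 6.0) at room temperature, 20 min for EP1 and 60 min for EP2–4. Reactions were filtered on GF/B, washed with ice-cold buffer, and counted by scintillation. IC50 came by regression, with Ki via Cheng–Prusoff.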

[2] = biological target: T1, Prostaglandin E2 receptor EP3 subtype (Mus musculus, UniProt P30557); assay: Displacement of [3H]PGE2 from mouse prostaglandin EP3alpha receptor expressed in CHO cells after 60 mins by liquid scintillation counting; type: cell-based; outline: as §1
T1 sequence (P30557 whole entry): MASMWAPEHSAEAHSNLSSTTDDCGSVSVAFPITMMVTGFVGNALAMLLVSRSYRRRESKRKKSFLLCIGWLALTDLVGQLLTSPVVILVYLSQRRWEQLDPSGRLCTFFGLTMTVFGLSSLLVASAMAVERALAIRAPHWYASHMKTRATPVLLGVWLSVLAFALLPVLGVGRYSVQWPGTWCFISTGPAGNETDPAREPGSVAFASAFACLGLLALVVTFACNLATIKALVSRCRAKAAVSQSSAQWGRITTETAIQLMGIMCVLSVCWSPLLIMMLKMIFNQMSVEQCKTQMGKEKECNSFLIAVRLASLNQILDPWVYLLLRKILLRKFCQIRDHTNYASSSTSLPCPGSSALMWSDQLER

[3] = biological target: Prostaglandin E2 receptor EP4 subtype (Mus musculus, UniProt P32240); assay: Displacement of [3H]PGE2 from mouse prostaglandin EP4 receptor expressed in CHO cells after 60 mins by liquid scintillation counting; type: cell-based; outline: as §1
Chain of Prostaglandin E2 receptor EP4 subtype (P32240 whole entry): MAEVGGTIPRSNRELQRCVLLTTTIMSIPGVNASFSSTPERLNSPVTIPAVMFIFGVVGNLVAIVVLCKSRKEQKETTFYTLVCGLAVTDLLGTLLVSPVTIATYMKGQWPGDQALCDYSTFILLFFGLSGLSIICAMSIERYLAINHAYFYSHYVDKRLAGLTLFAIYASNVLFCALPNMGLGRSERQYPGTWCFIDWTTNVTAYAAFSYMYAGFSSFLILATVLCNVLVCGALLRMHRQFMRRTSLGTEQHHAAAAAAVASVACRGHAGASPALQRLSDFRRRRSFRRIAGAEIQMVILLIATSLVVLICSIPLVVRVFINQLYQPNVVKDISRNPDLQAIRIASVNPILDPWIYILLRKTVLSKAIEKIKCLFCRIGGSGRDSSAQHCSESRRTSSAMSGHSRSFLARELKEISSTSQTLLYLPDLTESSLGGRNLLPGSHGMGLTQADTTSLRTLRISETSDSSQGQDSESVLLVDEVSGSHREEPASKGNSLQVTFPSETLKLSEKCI

[4] = biological target: T2, Prostaglandin D2 receptor (Mus musculus, UniProt P70263); assay: Antagonist activity at mouse prostanoid DP receptor expressed in CHO cells assessed as inhibition of PGD2-induced intracellular cAMP production; type: functional, cell-based
T2 sequence (P70263 whole entry): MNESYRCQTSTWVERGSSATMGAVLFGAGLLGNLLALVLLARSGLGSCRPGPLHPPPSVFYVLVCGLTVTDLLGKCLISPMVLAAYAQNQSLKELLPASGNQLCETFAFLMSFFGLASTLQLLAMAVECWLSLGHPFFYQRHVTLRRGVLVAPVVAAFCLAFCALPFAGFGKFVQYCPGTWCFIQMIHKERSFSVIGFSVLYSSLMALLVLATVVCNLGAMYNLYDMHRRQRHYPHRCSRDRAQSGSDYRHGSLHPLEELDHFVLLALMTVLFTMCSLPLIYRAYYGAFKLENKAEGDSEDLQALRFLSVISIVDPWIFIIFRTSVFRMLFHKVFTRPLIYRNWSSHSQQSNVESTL
Outline: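 CHO-mDP cells were seeded at 1×10^5 cells/well and grown 2 days. They were preincubated about 10 min at 37 °C in MEM with 2 µM diclofenac, then about 10 min in MEM with 0.1% BSA, 1 mM IBMX and 2 µM diclofenac. Test compounds at various concentrations plus 10 nM PGD2 were then added for 10 min at 37 °C. Reactions were stopped with 10% TCA, extracted with tri-n-octylamine/chloroform, and cAMP was measured by EIA.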

[5] = AUC (infinity) in rat at 1 mg/kg, iv; type: ADME, organism-based; set-up: time infinity, dose 1 mg/kg, route intravenous; conditions: plasma
Outline: (§2)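 Fasted male rats (n = 3) received 1 mg/kg iv or 10 mg/kg po. Jugular vein blood was drawn with a heparinized syringe at pre-dose and 2 (iv only), 5, 15 and 30 min, and 1, 2, 4, 6 and 8 h. Plasma was obtained by centrifugation at 4 °C and stored at −80 °C. AUC, Cmax, T1/2, Vss and CL came from the plasma concentration–time course. BA was derived from dose-normalized AUCpo/AUCiv.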

[6] = AUC (infinity) in rat at 10 mg/kg, po; type: ADME, organism-based; set-up: time infinity, dose 10 mg/kg, route oral; conditions: plasma; outline: as §2
[7] = Total clearance in rat at 1 mg/kg, iv; type: ADME, organism-based; set-up: dose 1 mg/kg, route intravenous; conditions: in vivo; outline: as §2
[8] = Cmax in rat at 10 mg/kg, po; type: ADME, organism-based; set-up: dose 10 mg/kg, route oral; conditions: in vivo; outline: as §2
[9] = Half life in rat at 1 mg/kg, iv; type: ADME, organism-based; set-up: dose 1 mg/kg, route intravenous; conditions: in vivo; outline: as §2
[10] = Half life in rat at 10 mg/kg, po; type: ADME, organism-based; set-up: dose 10 mg/kg, route oral; conditions: in vivo; outline: as §2
[11] = Volume of distribution at steady state in rat at 1 mg/kg, iv; type: ADME, organism-based; set-up: dose 1 mg/kg, route intravenous; conditions: in vivo, read-out: Vdss; outline: as §2
[12] = Oral bioavailability in rat at 10 mg/kg; type: ADME, organism-based; conditions: in vivo; outline: as §2
[13] = biological target: T2, Prostaglandin D2 receptor; assay: Displacement of [3H]PGD2 from mouse prostanoid DP receptor expressed in CHO cells after 20 mins by liquid scintillation counting
[14] = biological target: T3, Prostaglandin E2 receptor EP1 subtype (Mus musculus, UniProt P35375); assay: Displacement of [3H]PGE2 from mouse prostaglandin EP1 receptor expressed in CHO cells after 20 mins by liquid scintillation counting
T3 sequence (P35375 whole entry): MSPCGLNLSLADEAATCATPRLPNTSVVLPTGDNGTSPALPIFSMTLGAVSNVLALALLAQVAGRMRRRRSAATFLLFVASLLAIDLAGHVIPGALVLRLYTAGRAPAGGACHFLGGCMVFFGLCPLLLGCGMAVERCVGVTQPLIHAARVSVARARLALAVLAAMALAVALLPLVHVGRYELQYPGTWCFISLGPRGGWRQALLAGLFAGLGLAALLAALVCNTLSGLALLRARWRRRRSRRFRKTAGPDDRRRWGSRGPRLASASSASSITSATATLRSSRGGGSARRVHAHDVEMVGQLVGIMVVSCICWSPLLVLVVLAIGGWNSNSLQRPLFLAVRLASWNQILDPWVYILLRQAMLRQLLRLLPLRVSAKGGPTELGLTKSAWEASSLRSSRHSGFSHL

Prostacyclin receptor = Prostacyclin receptor (Homo sapiens, UniProt P43119); assay: Displacement of [3H]Iloprost from human prostanoid IP receptor expressed in CHO cells after 30 mins by liquid scintillation counting
Chain of Prostacyclin receptor (P43119 whole entry): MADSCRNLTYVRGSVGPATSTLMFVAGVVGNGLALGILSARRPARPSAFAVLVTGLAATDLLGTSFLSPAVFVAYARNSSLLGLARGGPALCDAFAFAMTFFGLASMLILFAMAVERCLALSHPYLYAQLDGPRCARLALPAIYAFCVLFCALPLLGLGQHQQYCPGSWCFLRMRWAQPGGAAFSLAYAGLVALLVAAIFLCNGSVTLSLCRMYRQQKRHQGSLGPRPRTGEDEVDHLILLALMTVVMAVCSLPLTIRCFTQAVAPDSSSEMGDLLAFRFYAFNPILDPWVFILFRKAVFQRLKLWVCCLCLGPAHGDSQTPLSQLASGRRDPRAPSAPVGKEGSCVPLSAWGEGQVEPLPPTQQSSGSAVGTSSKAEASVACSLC

[15] = biological target: Prostaglandin F2-alpha receptor (Mus musculus, UniProt P43117); assay: Displacement of [3H]PGF2alpha from mouse prostanoid FP receptor expressed in CHO cells after 60 mins by liquid scintillation counting; type: cell-based
Chain of Prostaglandin F2-alpha receptor (P43117 whole entry): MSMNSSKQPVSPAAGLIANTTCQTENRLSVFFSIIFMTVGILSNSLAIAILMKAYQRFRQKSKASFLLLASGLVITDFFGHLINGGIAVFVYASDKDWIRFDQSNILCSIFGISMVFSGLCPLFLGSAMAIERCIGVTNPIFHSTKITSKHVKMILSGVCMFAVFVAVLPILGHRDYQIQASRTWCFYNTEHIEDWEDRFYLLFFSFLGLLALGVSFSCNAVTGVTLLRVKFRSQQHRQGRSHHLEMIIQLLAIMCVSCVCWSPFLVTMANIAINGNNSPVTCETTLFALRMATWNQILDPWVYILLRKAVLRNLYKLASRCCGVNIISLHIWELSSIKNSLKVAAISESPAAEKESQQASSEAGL
Outline: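 CHO-mFP membranes were incubated with 2.5 nM [3H]PGF2α and varied test concentrations in 10 mM KH2PO4–KOH, 1 mM EDTA, 10 mM MgCl2, 100 mM NaCl, pH 6.0, for 60 min at room temperature. Samples were then filtered on GF/B, washed with ice-cold phosphate/NaCl buffer, and counted by scintillation. IC50 came from the regression curve, and Ki = IC50/(1+[L]/Kd).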

Thromboxane A2 receptor = biological target: T4, Thromboxane A2 receptor (Homo sapiens, UniProt P21731); assay: Displacement of [3H]-SQ29548 from human prostanoid TP receptor expressed in CHO cells after 30 mins by liquid scintillation counting
T4 sequence (P21731 whole entry): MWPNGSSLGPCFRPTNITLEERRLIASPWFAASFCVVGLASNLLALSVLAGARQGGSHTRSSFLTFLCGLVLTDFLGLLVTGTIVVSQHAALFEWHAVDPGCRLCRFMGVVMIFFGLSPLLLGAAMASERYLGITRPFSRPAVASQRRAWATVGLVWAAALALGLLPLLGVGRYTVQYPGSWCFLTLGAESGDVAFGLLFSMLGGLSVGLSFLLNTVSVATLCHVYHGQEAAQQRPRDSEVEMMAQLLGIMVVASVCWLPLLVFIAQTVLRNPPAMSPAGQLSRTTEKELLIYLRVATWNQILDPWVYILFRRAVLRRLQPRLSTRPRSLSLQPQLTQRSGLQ

Chain of Prostaglandin E2 receptor EP2 subtype (Q62053 whole entry): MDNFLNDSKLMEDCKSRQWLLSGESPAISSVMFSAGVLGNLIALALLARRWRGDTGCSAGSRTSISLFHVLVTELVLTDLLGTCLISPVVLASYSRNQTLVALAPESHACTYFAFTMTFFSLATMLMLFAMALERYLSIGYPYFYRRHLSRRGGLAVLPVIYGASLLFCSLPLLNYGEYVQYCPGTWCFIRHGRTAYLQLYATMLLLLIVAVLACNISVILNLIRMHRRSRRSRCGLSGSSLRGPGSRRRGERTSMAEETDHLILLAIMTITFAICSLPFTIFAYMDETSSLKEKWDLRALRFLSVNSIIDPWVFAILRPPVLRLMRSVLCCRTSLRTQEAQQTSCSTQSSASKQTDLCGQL

Row | Ki [1] [nM] | Ki [2] [nM] | Ki [3] [nM] | IC50 [4] [nM] | Ki [13] [nM] | Ki [14] [nM] | Ki (Prostacyclin receptor) [nM] | Structure (SMILES) | also measured
1 |  |  |  | 28 | 59 |  |  | Cc1cc(OC[C@@H]2CN(C)c3ccccc3O2)ccc1C(=O)Nc1cccc(CC(=O)O)c1C | 
2 |  |  |  | 6.1 | 11 |  |  | Cc1ccc(NC(=O)c2ccc(OC[C@@H]3CN(C)c4ccccc4O3)cc2C)cc1CC(=O)O | 
3 |  |  |  |  | 7.7 |  |  | Cc1cc(OC[C@@H]2CN(C)c3ccccc3O2)ccc1C(=O)Nc1cc(CC(=O)O)ccc1Cl | 

The remaining lines, values behind:

Row | Structure (SMILES) | Ki [1] [nM] | Ki [2] [nM] | Ki [3] [nM] | IC50 [4] [nM] | Ki [13] [nM] | Ki [14] [nM] | Ki (Prostacyclin receptor) [nM] | also measured
4 | CN1C[C@@H](COc2ccc(C(=O)Nc3cccc(CC(=O)O)c3)cc2)Oc2ccccc21 | 520 | > 10000 | > 10000 | 220 | 310 | 2100 | 6400 | AUC(0-inf) [5]: 670 ng·h/mL; AUC(0-inf) [6]: 8000 ng·h/mL; clearance [7]: 25 mL/min/kg; Cmax [8]: 4900 ng/mL; half-life [9]: 0.27 h; half-life [10]: 1.8 h; Vd [11]: 0.22 L/kg; bioavailability [12]: 119%
5 | CN1C[C@@H](COc2ccc(S(=O)(=O)Nc3cccc(CC(=O)O)c3)cc2)Oc2ccccc21 | 2300 | 210 | 140 |  | 430 | 2700 | 4600 | 
6 | CN1C[C@@H](COc2ccc(NC(=O)c3cccc(CC(=O)O)c3)cc2)Oc2ccccc21 | 3500 | > 10000 | > 10000 |  | 5300 | > 10000 | > 10000 | 
7 | CN1C[C@@H](COc2ccc(C(=O)N(C)c3cccc(CC(=O)O)c3)cc2)Oc2ccccc21 | 5300 | 1700 | > 10000 |  | 760 | > 10000 | > 10000 | 
8 | CCN(C(=O)c1ccc(OC[C@@H]2CN(C)c3ccccc3O2)cc1)c1cccc(CC(=O)O)c1 | > 10000 | 700 | > 10000 |  | 770 | 1300 | 2900 | 
9 | Cc1cc(OC[C@@H]2CN(C)c3ccccc3O2)ccc1C(=O)Nc1cccc(CC(=O)O)c1 |  | > 10000 | > 10000 | 3.3 | 18 | > 10000 | 3600 | Ki [15]: > 10000 nM; Ki (Thromboxane A2 receptor): > 10000 nM
10 | CN1C[C@@H](COc2ccc(C(=O)Nc3cccc(CC(=O)O)c3)c(Cl)c2)Oc2ccccc21 |  |  |  | 20 | 16 |  |  | 
11 | Cc1cc(CC(=O)O)cc(NC(=O)c2ccc(OC[C@@H]3CN(C)c4ccccc4O3)cc2C)c1 | 62 | > 10000 | 670 | 3.4 | 8.4 | > 10000 | 3500 | Ki [15]: > 10000 nM; Ki (Thromboxane A2 receptor): > 10000 nM
